Test results reported in paper PMC6719797 (Bioorganic & medicinal chemistry letters, 2019).
Values belong to the molecule of their own block, whether it stands above or below them.

Key:
[1] = target: DNA polymerase eta; settings: read-out: IC50 DNA polymerase eta; ref PubChem; cited from earlier work
[2] = target: T1, human UCK2 (Homo sapiens, UniProt Q9BZX2); format: biochemical; settings: kinetic analysis
T1 sequence (Q9BZX2 1-261): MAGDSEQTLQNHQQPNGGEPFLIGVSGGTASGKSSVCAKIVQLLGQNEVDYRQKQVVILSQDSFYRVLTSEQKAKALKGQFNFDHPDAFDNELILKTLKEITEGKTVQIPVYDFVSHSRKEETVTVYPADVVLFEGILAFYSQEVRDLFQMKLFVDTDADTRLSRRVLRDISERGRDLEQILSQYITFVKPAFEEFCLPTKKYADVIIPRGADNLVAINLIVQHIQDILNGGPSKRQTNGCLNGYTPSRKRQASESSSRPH
In short: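 C-terminally His6-tagged human UCK2 was purified by Ni-NTA and then ion-exchange chromatography. UCK2-generated ADP was coupled through pyruvate kinase and lactate dehydrogenase, and NADH consumption was followed continuously at 340 nm. To determine the mode of inhibition, uridine or ATP was titrated at several fixed inhibitor concentrations, and Ki values were derived for each substrate.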

[3] = target: DNA polymerase kappa; settings: read-out: IC50 DNA polymerase kappa; ref PubChem; cited from earlier work
[4] = target: T1, human UCK2; test: ADP-Glo kinase assay for UCK2 activity; format: biochemical; settings: for IC50 obtained from validation experiments: retested in the ADP-Glo assay, unit given
[5] = tested on: K562 cells; test: 5-EU uridine salvage assay; format: cell-based; settings: for %Inhibition at highest tested concentration (EU assay): K562 cells, 50 µM compound, 5-EU salvage
In short: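 K562 cells, untreated or pre-treated with the DHODH inhibitor GSK983, were given 5-ethynyl-uridine (5-EU) with test compound at a fixed concentration (50 µM). Salvaged 5-EU incorporated into cellular RNA was detected with a fluorescent click probe. Dipyridamole (20 µM) served as the uridine-salvage inhibitor control.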

[6] = target: T2, CMPK1 (Homo sapiens, UniProt P30085); test: ADP-Glo screen for CMPK1; format: biochemical; settings: analogous ADP-Glo screen
T2 sequence (P30085 1-196): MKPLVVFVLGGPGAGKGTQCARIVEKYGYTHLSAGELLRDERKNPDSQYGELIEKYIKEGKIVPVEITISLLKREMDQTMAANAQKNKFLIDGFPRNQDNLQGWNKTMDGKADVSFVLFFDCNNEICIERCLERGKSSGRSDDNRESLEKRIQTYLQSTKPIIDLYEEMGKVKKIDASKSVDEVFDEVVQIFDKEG

[7] = target: DNA polymerase beta; settings: read-out: IC50 DNA polymerase beta; HTS hit; ref PubChem; cited from earlier work
[8] = target: DNA polymerase iota; settings: read-out: IC50 DNA polymerase iota; HTS hit; ref PubChem; cited from earlier work
[9] = tested on: A549 cells; test: 5-EU uptake assay in A549 cells; format: cell-based
[10] = substrate: O=c1ccn([C@@H]2O[C@H](CO)[C@@H](O)[C@H]2O)c(=O)[nH]1; test: ADP-Glo kinase assay for UCK2 activity; format: biochemical, human; settings: other: steady state conditions, named substrate varied

Molecule: Nc1ncnc2c1ncn2[C@@H]1O[C@H](COP(=O)(O)OP(=O)(O)OP(=O)(O)O)[C@@H](O)[C@H]1O [ATP]
- Km ([4]; read-out: KM (UCK2 substrate), steady state conditions, named substrate varied): 61 ± 1 µM

Molecule: Cc1ccc(-c2nc3c(c(SCC(=O)Nc4ccccc4)n2)Cc2cccc(C)c2O3)cc1 [20874830–1]
- %Inhibition at highest tested concentration (EU assay) [5]: No inhibition

Molecule: O=C(N[C@@H]1CCCc2c1[nH]c1ccc(Cl)cc21)c1ccccn1 [GSK983, reference compound]
- Effect on uridine salvage (5-EU assay) ([5]; K562 cells treated with GSK983 vs untreated): significantly increased uridine salvage

Molecule: OCCN(CCO)c1nc(N2CCCCC2)c2nc(N(CCO)CCO)nc(N3CCCCC3)c2n1 [Dipyridamole, dipyridamole]
- Inhibition of 5-EU uptake [9]: inhibits 5-EU uptake in a dose-dependent manner

B1: human UCK2 (Homo sapiens) (protein)
chain: MAGDSEQTLQNHQQPNGGEPFLIGVSGGTASGKSSVCAKIVQLLGQNEVDYRQKQVVILSQDSFYRVLTSEQKAKALKGQFNFDHPDAFDNELILKTLKEITEGKTVQIPVYDFVSHSRKEETVTVYPADVVLFEGILAFYSQEVRDLFQMKLFVDTDADTRLSRRVLRDISERGRDLEQILSQYITFVKPAFEEFCLPTKKYADVIIPRGADNLVAINLIVQHIQDILNGGPSKRQTNGCLNGYTPSRKRQASESSSRPH
- Km [10]: 62 ± 5 µM

Further lines, with some results ahead:

- Mode of inhibition with respect to uridine and ATP [2]: non-competitive
Molecule: O=C(CSc1nc2n(-c3ccc(F)cc3)[nH]cc-2c(=O)n1)Nc1ccc(Br)cc1 [compound 135416439]
- IC50 [1]: 56 µM
- IC50 [3]: 16 µM

- Mode of inhibition with respect to uridine and ATP [2]: primarily non-competitive
Molecule: Cc1ccc(-c2nc3c(c(SCC(=O)Nc4cccc(C(=O)O)c4)n2)Cc2cccc(C)c2O3)cc1 [compound 20874830]

- IC50 obtained from validation experiments [4]: completely inactive
Molecule: COc1cccc(NC(=O)CSCn2[nH]nc3c(=O)nc(Cc4ccc(F)cc4)nc2-3)c1 [135546734–3]
- %Inhibition at highest tested concentration (EU assay) [5]: No inhibition

- IC50 obtained from validation experiments [4]: completely inactive
Molecule: O=C(CSCn1[nH]nc2c(=O)nc(Cc3ccc(F)cc3)nc1-2)Nc1ccc(F)cc1 [135546734–2]

- Inhibition of CMPK1 [6]: no inhibition
- Mode of inhibition with respect to uridine and ATP [2]: similarly non-competitive
Molecule: Cc1cc(C)cc(NC(=O)CSCn2[nH]nc3c(=O)nc(Cc4ccc(F)cc4)nc2-3)c1 [compound 135546734]
- inhibition at 50 µM ([5]; Homo sapiens, K562, read-out: %Inhibition at highest tested concentration (EU assay), K562 cells, 50 µM compound, 5-EU salvage): ~40%
- IC50 [1]: 79 µM
- IC50 [7]: 40 µM
- IC50 [8]: 79 µM
